Screens from PubChem.
MLLE-PAM2 inh: inhibitors of microRNA-mediated deadenylation, human PABP1 MLLE binding | P11940 | GST-MLLE / FITC-PAM2 fluorescence polarization | 360,000 tested, 0.36% active | inhibition, % at 20 µM; in the data active = inhibition above about 35%, passing the limit was not always enough;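 note: plate controls were DMSO wells with GST-MLLE for no effect and wells lacking GST-MLLE protein for full effect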
IMP-1 inh-1: inhibitors of Pseudomonas aeruginosa IMP-1 metallo-beta-lactamase. inhibition, % at 5.6 µM. 290,000 tested, 0.45% active. purified IMP-1, nitrocefin hydrolysis, epi-absorbance fluorescence. AID 1556;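 active = inhibition above the mean plus 3 SD of all compounds in the same screening run, cut at about 4.5% in these data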;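 note: 0% = IMP-1 with DMSO and 100% = DMSO wells lacking enzyme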
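System: Purified IMP-1 | Read-out basis: Percent enzyme inhibition | Controls: IMP-1 with DMSO as 0%, enzyme-free DMSO as 100% | Replicates: One well per compound | Doses: 5.6 µM nominal single concentration | Detection: Epi-absorbance fluorescence, 480 nm excitation, 530 nm emission | Incubation: 25 °C, 15 min preincubation, 25 min reaction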
VIM-2 inh: blocks Pseudomonas aeruginosa VIM-2 metallo-beta-lactamase; purified VIM-2, nitrocefin hydrolysis, epi-absorbance fluorescence; inhibition, % at 5.6 µM; 290,000 tested, 0.89% active; AID 1527;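 active = inhibition above the mean of all tested compounds plus 3 SD, cutoff set per screening run, cut at about 7.5% in these data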;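 note: red hydrolysis product quenches plate fluorescence so inhibitors raise well fluorescence; 0% = enzyme with DMSO and 100% = DMSO without enzyme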
eIF4H FP inh: inhibitors of RNA binding by human eIF4H. Q15056. eIF4H fluorescence polarization binding assay. inhibition, % at 35 µM. AID 2012. 290,000 tested, 0.94% active;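 note: calls also rest on retests at 20 µM and on dose response follow-up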
PABP FP inh: blocks human PABP binding to poly(A) RNA; P11940; fluorescence polarization; calls only at 35 µM; 290,000 tested, 1% active; AID 2014;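 note: calls also rest on retests at 20 µM and on dose response follow-up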
IMP-1 inh-2: blocks IMP-1 metallo-beta-lactamase in VIM-2 selectivity screen. shares compounds with VIM-2 inh. purified IMP-1, nitrocefin hydrolysis, epi-absorbance fluorescence. inhibition, % at 5.6 µM. 1,300 tested, under 10 active;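 note: 0% = enzyme with vehicle and 100% = vehicle without enzyme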
VIM-2 FRET inh: inhibits VIM-2 in FRET assay to exclude epi-absorbance artifacts; shares compounds with VIM-2 inh; purified VIM-2, CCF2 FRET substrate hydrolysis; inhibition, % at 5.6 µM; 1,300 tested, 23% active; AID 1857;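 active = inhibition above the mean of all tested compounds plus 3 SD, cut at about 19% in these data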;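 note: 0% = VIM-2 plus DMSO and 100% = no enzyme wells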
TEM-1 counter: blocks E. coli TEM-1 beta-lactamase in VIM-2 selectivity screen; shares compounds with VIM-2 inh; Purified TEM-1, nitrocefin hydrolysis, epi-absorbance fluorescence; inhibition, % at 5.6 µM; 1,300 tested, 3% active; AID 1866;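 active = inhibition above that campaign's mean inhibition plus 3 SD, cut at about 0.46% in these data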;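 note: 0% = TEM-1 with DMSO and 100% = TEM-1 with 100 µM potassium clavulanate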
Target sequence (P62593 whole entry, looked up): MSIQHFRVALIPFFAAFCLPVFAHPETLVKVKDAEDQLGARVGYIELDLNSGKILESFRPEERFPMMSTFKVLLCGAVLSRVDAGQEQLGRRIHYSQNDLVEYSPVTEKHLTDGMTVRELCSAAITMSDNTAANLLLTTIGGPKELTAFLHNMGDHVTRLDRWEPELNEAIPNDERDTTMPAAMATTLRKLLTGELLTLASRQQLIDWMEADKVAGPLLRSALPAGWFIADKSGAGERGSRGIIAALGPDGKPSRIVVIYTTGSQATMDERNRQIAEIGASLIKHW
VIM-2 inh conf: confirmation of P. aeruginosa VIM-2 metallo-beta-lactamase inhibitors; purified VIM-2, nitrocefin hydrolysis, epi-absorbance; inhibition, % at 5.6 µM; AID 2187; shares compounds with VIM-2 inh; 1,300 tested, 96% active;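 active = inhibition of the VIM-2 beta-lactamase enzyme above about 11% from the earlier first-round screen, limit read from the data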;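 note: 0% = VIM-2 with DMSO and 100% = buffer wells without enzyme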
An asterisk follows results filed as active; i = inactive; ? = inconclusive; . = not tested or not shown; + = active, no number. Sampled rows, rich in hits. Any-hit rate of the full collection: about 2.2%. Unless noted, the rule behind the calls is not given here.

SMILES	MLLE-PAM2 inh	IMP-1 inh-1	VIM-2 inh	eIF4H FP inh	PABP FP inh	IMP-1 inh-2	VIM-2 FRET inh	TEM-1 counter	VIM-2 inh conf
CN1CCN(CC(=O)Nc2c(C(=O)C3CC3)oc3ccccc23)CC1	3	-4	21*	-2	i	-2	3	-7	36*
O=C(Nc1ccncc1)c1cc(-c2ccccn2)nc2ccccc12	0	0	-2	-6	i	.	.	.	.
CN1CCN(C(=O)CCCOc2cc(=O)n(C)c3ccccc23)CC1	18	-3	18*	4	i	-3	-2	-5	38*
S=c1[nH]nc(-c2ccccc2)n1/N=C/C=C/c1ccco1	-11	-4	1	91	i	.	.	.	.
COc1ccc(CNC(=O)CSc2nnc(NC(=O)c3ccccc3F)s2)cc1	2	-4	6	3	i	.	.	.	.
CN1CCN(c2cc(N3CCN(C(=O)c4ccco4)CC3)c3c4c(onc24)-c2ccccc2C3=O)CC1	-99	0	17*	93*	+	-2	-12	-10	24*
CCc1nc2cc(C)nn2c2nc3ccccc3n12	-2	0	16*	-16	i	-3	4	-5	26*
Cc1nc(-c2ccccn2)nc(SCC(=O)c2ccccc2)c1Cl	17	-2	54*	-1	i	-4	-25	-6	72*
S=c1[nH]nc(C2CC2)n1Cc1ccco1	-12	2	25*	-9	i	-3	56*	-7	36*
C=C(C)Cn1c(-c2cccs2)n[nH]c1=S	-10	-1	48*	-6	i	-4	71*	-9	53*
Cc1ccc(-n2nnnc2SCn2nnc3ccccc3c2=O)cc1	-20	-3	-4	1	i	.	.	.	.
c1ccc2c(c1)-c1nc3ccccc3cc1C2N1CCOCC1 (stereo not drawn)	12	.	.	.	.	.	.	.	.
CCN1CCN(Cc2cc(=O)oc3cc4c(cc23)CCC4)CC1	1	-4	13*	-22	i	-3	-5	-3	31*
O=C1c2ccccc2S(=O)(=O)c2cc(C(=O)N3CCN(c4ccc(Cl)cn4)CC3)ccc21	-5	.	.	.	.	.	.	.	.
Cn1ccnc1SCC(=O)Nc1cccc2ccccc12	3	-4	0	0	i	.	.	.	.
CC(C)(C)c1ccc(C(=O)Nc2ccc3c(c2)C(=O)NC3=O)cc1	2	-2	-1	-7	i	.	.	.	.
O=C1Nc2cc(C(=O)NCCCN3CCCC3)ccc2S/C1=C\c1ccccc1	-18	0	14*	-8	i	-2	32*	-6	23*
Cc1ccc(CN2CC(C(=O)NCC(=O)Nc3c(C)cccc3C)CC2=O)cc1 (stereo not drawn)	14	.	.	.	.	.	.	.	.
Cc1noc(C)c1CSCC(=O)Nc1nc2c(F)cc(F)cc2s1	-23	.	.	.	.	.	.	.	.
c1ccc(-c2nc(-c3nccc4ccccc34)oc2-c2ccccc2)cc1	-8	-1	0	-10	i	.	.	.	.
COc1ccc(S(=O)(=O)N2CCCC(C(=O)NCC3CCCO3)C2)cc1C (stereo not drawn)	-6	-3	-3	8	i	.	.	.	.
Cc1ccc(C(=O)NC(=S)Nc2ccc(S(=O)(=O)N3CCN(C)CC3)cc2)cc1	25	-2	31*	-8	i	-2	0	-8	63*
CCCCN(CC)CCNC(=O)c1cc2c(=O)n(C)c3ccccc3c2n1C	7	-2	21*	0	i	-3	2	-7	30*
CCCCc1cc(=O)oc2c3c(cc(OCC(=O)N4CCC[C@H]4C(=O)O)c12)OC(C)(C)CC3	-14	-5	16*	-1	i	-3	36*	-6	20*
COc1ccc(-c2sc3ccc(N4CCOCC4)cc3c2-c2ccc(OC)c(F)c2)cc1	-8	-1	0	-10	i	.	.	.	.
SMILES	MLLE-PAM2 inh	IMP-1 inh-1	VIM-2 inh	eIF4H FP inh	PABP FP inh	IMP-1 inh-2	VIM-2 FRET inh	TEM-1 counter	VIM-2 inh conf
Cc1cc(C)c(C#N)c(N2CCN(CCOc3ccc(Cl)cc3)CC2)n1	6	0	1	14	i	.	.	.	.
CCCc1nccn1S(=O)(=O)c1cc(OC)ccc1OC	-5	1	-2	-12	i	.	.	.	.
CN1CCN(C(=O)CNc2ccc(C(F)(F)F)cc2[N+](=O)[O-])CC1	0	0	24*	-1	i	-3	-2	-6	38*
O=[N+]([O-])c1cc(-c2ccc(/C=N\n3cnnc3)o2)cc([N+](=O)[O-])c1	0	-2	54*	23	i	-4	-1	-7	66*
CCCN(CCC)CCCNC(=O)c1cc2c(-c3ccc(OC)c(OC)c3)nn(C)c2s1	2	-4	12*	6	i	-4	-4	-6	24*
COCCNC(=S)N/N=C(\C)c1ccc(-n2ccnc2)cc1	20	-2	67*	-1	i	1	1	0.4*	82*
CCc1ccc(NC(=O)CCC(=O)Nc2nnc(C(C)C)s2)cc1	-10	1	-3	-16	i	.	.	.	.
O=C(O)C(c1ccccc1)N1C(=O)c2cccc3cccc(c23)C1=O (stereo not drawn)	2	4	20*	-4	i	3	39*	-7	27*
CCOc1c(C#N)c(C#N)c2nc(C)cc(C)n12	-5	-1	3	3	i	.	.	.	.
COc1ccc(-c2nc(C#N)c(NCCCN(C)C)o2)cc1OC	-3	3	12*	0	i	-2	1	-6	27*
COc1cc(NC(=O)C2=C(C)OCCS2)c(Cl)cc1C(=O)NCCN(C)C	-2	-2	14*	-3	i	-2	4	-9	27*
Cc1cccc(N2CCN(C(=O)COc3ccc4c(c3)CCC4)CC2)c1C	14	-1	0	-10	i	.	.	.	.
COc1ccc(-c2nn(C)c3sc(C(=O)NCCN(C)C)cc23)cc1OC	-7	-3	17*	-6	i	-3	-2	-6	30*
O=C1c2cccc(O)c2C(=O)c2c(O)cccc21	.	-2	2	130	i	.	.	.	.
CCCc1nc2ccc(C)cn2c1Cc1cccc(Cl)c1	-11	.	.	.	.	.	.	.	.
CC[C@]12c3[nH]c4ccc(OC)cc4c3CCN1C(=O)C(CC(=O)NCc1ccco1)C[C@@H]2C(=O)N1CCN(C(=O)c2ccco2)CC1 (stereo partly drawn)	12	.	.	.	.	.	.	.	.
